{"source": "ChEMBL document CHEMBL3867485", "about": "“Design, Conformation, and Crystallography of 2-Naphthyl Phenyl Ethers as Potent Anti-HIV Agents” (ACS Med Chem Lett, 2016)", "key": {"[1]": {"assay": "Inhibition of wild-type HIV1 3B reverse transcriptase infected in human MT2 cells assessed as protection against viral infection by MTT assay", "format": "cell-based", "conditions": "Human immunodeficiency virus 1, 3B", "procedure,_shortened": "(§1)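 Human MT-2 T cells, run in triplicate. For antiviral activity, cells were infected with the HIV-1 IIIB strain, and EC50 was taken as the dose giving 50% protection of infected cells. For cytotoxicity, CC50 was the concentration that inhibited MT-2 cell growth by 50%.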"}, "[2]": {"assay": "Cytotoxicity against human MT2 cells assessed as reduction in cell growth by MTT assay", "format": "toxicity, cell-based", "procedure,_shortened": "as §1"}, "[3]": {"assay": "Aqueous solubility of the compound at pH 6.5 by shake-flask method", "format": "physicochemical"}}, "note": "pEC50: −log10 of the molar value.", "data": [{"smiles": "N#Cc1cc2c(Oc3ccc(F)cc3OCCn3ccc(=O)[nH]c3=O)cc(F)cn2c1", "values": [{"measurement": "pEC50", "setting": "[1]", "value": 9.40}]}, {"smiles": "Cc1cc2ccc(C#N)cc2c(C)c1Oc1ccccc1OCCn1ccc(=O)[nH]c1=O", "values": [{"measurement": "pEC50", "setting": "[1]", "value": 6.80}, {"measurement": "CC50", "setting": "[2]", "value": 5000, "unit": "nM"}]}, {"smiles": "N#Cc1ccc2c(Cl)cc(Oc3ccc(F)cc3OCCn3ccc(=O)[nH]c3=O)cc2c1", "values": [{"measurement": "pEC50", "setting": "[1]", "value": 7.62}, {"measurement": "CC50", "setting": "[2]", "value": "> 100000", "unit": "nM"}]}, {"smiles": "N#Cc1ccc2c(Cl)cc(Oc3ccccc3OCCn3ccc(=O)[nH]c3=O)cc2c1", "values": [{"measurement": "pEC50", "setting": "[1]", "value": 7.85}, {"measurement": "CC50", "setting": "[2]", "value": 12000, "unit": "nM"}]}, {"smiles": "Cc1c(Oc2ccccc2OCCn2ccc(=O)[nH]c2=O)cc(C(C)C)c2ccc(C#N)cc12", "values": [{"measurement": "pEC50", "setting": "[1]", "value": 7.80}, {"measurement": "CC50", "setting": "[2]", "value": 9000, "unit": "nM"}]}, {"smiles": "Cc1c(Oc2ccc(F)cc2OCCn2ccc(=O)[nH]c2=O)cc(F)c2ccc(C#N)cc12", "values": [{"measurement": "pEC50", "setting": "[1]", "value": 8.52}, {"measurement": "CC50", "setting": "[2]", "value": "> 100000", "unit": "nM"}]}, {"smiles": "Cc1c(Oc2ccc(F)cc2OCCn2ccc(=O)[nH]c2=O)cc(Cl)c2ccc(C#N)cc12", "values": [{"measurement": "pEC50", "setting": "[1]", "value": 8.44}, {"measurement": "CC50", "setting": "[2]", "value": 82000, "unit": "nM"}]}, {"smiles": "N#Cc1ccc2ccc(Oc3ccc(F)cc3OCCn3ccc(=O)[nH]c3=O)cc2c1", "values": [{"measurement": "pEC50", "setting": "[1]", "value": 7.59}, {"measurement": "CC50", "setting": "[2]", "value": "> 100000", "unit": "nM"}]}, {"smiles": "Cc1cc(Oc2ccc(F)cc2OCCn2ccc(=O)[nH]c2=O)c(F)c2cc(C#N)ccc12", "values": [{"measurement": "pEC50", "setting": "[1]", "value": 7.24}, {"measurement": "CC50", "setting": "[2]", "value": 45000, "unit": "nM"}]}, {"smiles": "Cc1c(Oc2ccccc2OCCn2ccc(=O)[nH]c2=O)c(C)c2cc(C#N)ccc2c1C", "values": [{"measurement": "pEC50", "setting": "[1]", "value": 6.24}, {"measurement": "CC50", "setting": "[2]", "value": "> 100000", "unit": "nM"}]}, {"smiles": "Cc1c(Oc2ccc(Cl)cc2OCCn2ccc(=O)[nH]c2=O)cc(F)c2ccc(C#N)cc12", "values": [{"measurement": "pEC50", "setting": "[1]", "value": 7.74}, {"measurement": "CC50", "setting": "[2]", "value": 6000, "unit": "nM"}]}, {"smiles": "Cc1c(Oc2ccccc2OCCn2ccc(=O)[nH]c2=O)cc(Cl)c2ccc(C#N)cc12", "values": [{"measurement": "pEC50", "setting": "[1]", "value": 8.21}, {"measurement": "CC50", "setting": "[2]", "value": "> 100000", "unit": "nM"}, {"measurement": "solubility thermodynamic", "setting": "[3]", "value": 20.6, "unit": "µg/mL"}]}, {"smiles": "N#Cc1ccc2c(F)cc(Oc3ccc(F)cc3OCCn3ccc(=O)[nH]c3=O)c(Cl)c2c1", "values": [{"measurement": "pEC50", "setting": "[1]", "value": 8.15}, {"measurement": "CC50", "setting": "[2]", "value": 28000, "unit": "nM"}]}, {"smiles": "Cc1cc(Oc2ccccc2OCCn2ccc(=O)[nH]c2=O)c(Cl)c2cc(C#N)ccc12", "values": [{"measurement": "pEC50", "setting": "[1]", "value": 8.30}, {"measurement": "CC50", "setting": "[2]", "value": "> 100000", "unit": "nM"}]}, {"smiles": "N#Cc1ccc2c(F)cc(Oc3ccccc3OCCn3ccc(=O)[nH]c3=O)c(Cl)c2c1", "values": [{"measurement": "pEC50", "setting": "[1]", "value": 8.30}, {"measurement": "CC50", "setting": "[2]", "value": "> 100000", "unit": "nM"}]}, {"smiles": "CCc1cc(Oc2ccccc2OCCn2ccc(=O)[nH]c2=O)c(C)c2cc(C#N)ccc12", "values": [{"measurement": "pEC50", "setting": "[1]", "value": 8.22}, {"measurement": "CC50", "setting": "[2]", "value": 12000, "unit": "nM"}]}, {"smiles": "Cc1cc(Oc2ccc(F)cc2OCCn2ccc(=O)[nH]c2=O)c(C)c2cc(C#N)ccc12", "values": [{"measurement": "pEC50", "setting": "[1]", "value": 8.72}, {"measurement": "CC50", "setting": "[2]", "value": "> 100000", "unit": "nM"}]}, {"smiles": "CCOc1cc(Oc2ccccc2OCCn2ccc(=O)[nH]c2=O)c(C)c2cc(C#N)ccc12", "values": [{"measurement": "pEC50", "setting": "[1]", "value": 8.00}, {"measurement": "CC50", "setting": "[2]", "value": "> 100000", "unit": "nM"}]}, {"smiles": "N#Cc1ccc2cc(Oc3ccccc3OCCn3ccc(=O)[nH]c3=O)ccc2c1", "values": [{"measurement": "pEC50", "setting": "[1]", "value": 5.89}, {"measurement": "CC50", "setting": "[2]", "value": 9000, "unit": "nM"}]}, {"smiles": "Cc1c(Oc2ccccc2OCCn2ccc(=O)[nH]c2=O)cc(F)c2ccc(C#N)cc12", "values": [{"measurement": "pEC50", "setting": "[1]", "value": 8.11}, {"measurement": "CC50", "setting": "[2]", "value": "> 100000", "unit": "nM"}, {"measurement": "solubility thermodynamic", "setting": "[3]", "value": 28.2, "unit": "µg/mL"}]}, {"smiles": "COc1cc(Oc2ccccc2OCCn2ccc(=O)[nH]c2=O)c(C)c2cc(C#N)ccc12", "values": [{"measurement": "pEC50", "setting": "[1]", "value": 7.77}, {"measurement": "CC50", "setting": "[2]", "value": "> 100000", "unit": "nM"}]}, {"smiles": "Cc1cc(Oc2ccccc2OCCn2ccc(=O)[nH]c2=O)c(C)c2cc(C#N)ccc12", "values": [{"measurement": "pEC50", "setting": "[1]", "value": 8.46}, {"measurement": "CC50", "setting": "[2]", "value": "> 100000", "unit": "nM"}]}, {"smiles": "Cc1cc(Oc2ccccc2OCCn2ccc(=O)[nH]c2=O)cc2cc(C#N)ccc12", "values": [{"measurement": "pEC50", "setting": "[1]", "value": 8.31}, {"measurement": "CC50", "setting": "[2]", "value": 6000, "unit": "nM"}]}, {"smiles": "COCc1cc(Oc2ccccc2OCCn2ccc(=O)[nH]c2=O)c(C)c2cc(C#N)ccc12", "values": [{"measurement": "pEC50", "setting": "[1]", "value": 7.82}, {"measurement": "CC50", "setting": "[2]", "value": 16000, "unit": "nM"}]}, {"smiles": "CCCc1cc(Oc2ccccc2OCCn2ccc(=O)[nH]c2=O)c(C)c2cc(C#N)ccc12", "values": [{"measurement": "pEC50", "setting": "[1]", "value": 7.68}, {"measurement": "CC50", "setting": "[2]", "value": 15000, "unit": "nM"}]}, {"smiles": "N#Cc1ccc2ccc(Oc3ccccc3OCCn3ccc(=O)[nH]c3=O)cc2c1", "values": [{"measurement": "pEC50", "setting": "[1]", "value": 7.66}, {"measurement": "CC50", "setting": "[2]", "value": 15000, "unit": "nM"}]}, {"smiles": "Cc1c(Oc2ccccc2OCCn2ccc(=O)[nH]c2=O)cc(CC2CC2)c2ccc(C#N)cc12", "values": [{"measurement": "pEC50", "setting": "[1]", "value": 7.74}, {"measurement": "CC50", "setting": "[2]", "value": 13000, "unit": "nM"}]}]}
